From PubChem BioAssay
SR-BI DiI-HDL act: activators of SR-BI mediated HDL lipid uptake. activation, % at 12.5 µM. hit rate 0.096% among 320,000. CHO ldlA[mSR-BI] cells, DiI-HDL uptake fluorescence, 3 h; 100 = double the neutral-control signal. AID 504775;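 active = mean replicate activation of at least 60% and every replicate at or above 60%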;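 also: 0% = median plate neutral-control signal and 100% = twice that signal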
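System: LDL receptor-deficient CHO ldlA cells overexpressing murine SR-BI | Timing: 3 h uptake period with compound, 37 °C | Medium: HEPES-buffered (25 mM, pH 7.4) F12 plus 0.5% BSA | Dosing: Single-point compound dose | Signal: Bottom-read fluorescence, 550/595 nm | Read-out: Retained DiI signal reflecting DiI-HDL uptake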
miR122 inh: miR-122 inhibition in Huh7 cells | Huh7 miR-122 Renilla luciferase sensor, 48 h; neutral wells = 0, positive control = 100 | activation (reporter increase), % at 12.5 µM | hit rate 0.3% among 340,000 | AID 602342;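 active = mean replicate activation score at least 90 and every replicate individually at or above 90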;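 also: higher luciferase means less miR-122 activity so hits act as miR-122 inhibitors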
CAL PDZ FP-1: CAL PDZ (human) peptide binding inhibition; AID 602252; purified CAL PDZ, TMR-peptide fluorescence polarization, 1 h; Q9HD26; hit rate 0.92% among 300,000; inhibition, % at 24.9 µM;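 active = mean inhibition of at least 30% with at least half of replicates also reaching 30%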;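 also: 0% = DMSO neutral control and 100% = excess unlabeled competitor peptide PRC23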
CAL PDZ FP-2: blocks peptide binding to human CAL PDZ domain. hit rate 0.02% among 330,000. AID 504414. Q9HD26. purified CAL PDZ, TMR-peptide fluorescence polarization, 1 h. inhibition, % at 20 µM;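 active = highest replicate inhibition of at least 40%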;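 also: plate controls were DMSO neutral control wells for no effect and unlabeled competitor peptide control wells for full effect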
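Assay system – tagged CAL PDZ protein CerCALP, purified · Timing – 1 h at RT · Compound – single point, 20 µM · Measured by – fluorescence polarization from S- and P-plane intensities, G-factor corrected · Evaluation – inhibition from polarization loss · Probe or stimulus – TMR reporter peptide T*-PRC34 · Buffer or medium – pH 7.4 phosphate-saline buffer, reducing agent, detergent, IgG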
ARNT TACC3 PPI: disrupts binding between human ARNT and TACC3; AlphaScreen His-ARNT PAS-B/GST-TACC3 binding, luminescence; TACC3 fragment carries E629A point mutation; inhibition, % at 9.99 µM; hit rate 0.66% among 390,000; AID 623870;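 active = mean inhibition of replicates at least 50% and at least half of replicates each reaching 50%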;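 also: 0% = complete ARNT plus TACC3 wells and 100% = ARNT alone without TACC3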
SR-BI DiI inh: mouse SR-BI HDL lipid transfer inhibition | hit rate 0.96% among 320,000 | ldlA[mSR-BI] CHO cells, DiI-HDL uptake fluorescence, 3 h | AID 488896 | inhibition, % at 12.5 µM;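 active = mean replicate inhibition of at least 70% and a set share of replicates each scoring 70 or more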;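 also: 0% = median of neutral control wells and 100% = median of positive control wells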
Target sequence (Q61009 whole entry, looked up): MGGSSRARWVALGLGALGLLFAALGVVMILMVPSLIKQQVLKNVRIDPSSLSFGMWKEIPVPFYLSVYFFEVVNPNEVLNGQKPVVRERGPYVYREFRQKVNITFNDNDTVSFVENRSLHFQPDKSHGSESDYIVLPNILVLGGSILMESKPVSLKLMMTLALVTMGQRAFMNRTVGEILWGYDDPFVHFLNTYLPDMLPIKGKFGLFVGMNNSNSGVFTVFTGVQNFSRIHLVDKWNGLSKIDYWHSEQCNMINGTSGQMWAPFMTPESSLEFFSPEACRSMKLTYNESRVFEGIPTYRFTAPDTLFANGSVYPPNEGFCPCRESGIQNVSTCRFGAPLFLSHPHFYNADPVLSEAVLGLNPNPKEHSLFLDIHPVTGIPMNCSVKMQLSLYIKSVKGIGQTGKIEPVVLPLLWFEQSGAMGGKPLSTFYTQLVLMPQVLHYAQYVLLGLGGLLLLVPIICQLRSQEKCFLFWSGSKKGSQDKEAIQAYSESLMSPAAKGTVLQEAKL
* marks the source's active call; other numbers are inactive results; . = no result shown; [ ] = dose if it differs, or a comment. Sampled rows, rich in hits. Any-hit rate of the full collection: about 2.1%.

SMILES	SR-BI DiI-HDL act	miR122 inh	CAL PDZ FP-1	CAL PDZ FP-2	ARNT TACC3 PPI	SR-BI DiI inh
Cc1ccc(Nc2c([N+](=O)[O-])cc(C(=O)N3CC(=O)Nc4ccccc43)cc2[N+](=O)[O-])c(C)c1	-75	1	3	-1	-9	75*
COc1ccc(NC(=O)N[C@H]2CC[C@@H](CC(=O)NCc3ccccn3)O[C@@H]2CO)cc1	.	2[16.7 µM]	.	.	8	.
COc1ccccc1-c1nnc(SCC(=O)O)n1-c1ccc(C)cc1	4	.	-4	-1	-5	-4
Cn1nnnc1SCC(=O)Nc1ccc2c(c1)OCCO2	27	-10	.	-1	-11	-27
COc1ccc(-c2nn(-c3ccccc3)cc2/C=N/NC(=O)c2cccc(S(=O)(=O)Nc3ccccc3OC)c2)cc1	-48	.	0	-1	-1	48
COc1ccccc1/C=C/C(=O)Nc1cccc(S(=O)(=O)NC2=NCCCCC2)c1	-72	.	-6	.	-18	72*
COc1ccccc1OCC(=O)Nc1nc(-c2ccc(S(=O)(=O)N3CCOCC3)cc2)cs1	-73	-1	-3	.	-11	73*
O=C(N/N=C/c1c[nH]c2ccccc12)c1cc(-c2ccccc2)n[nH]1	-34	22	-1	-1	1	34
Cc1ccc(-c2ccc3c(c2)O[C@H](CN(C)Cc2cccnc2)[C@@H](C)CN([C@@H](C)CO)S3(=O)=O)cc1	.	7[16.7 µM]	.	.	4	.
Cc1cc(C)c(S(=O)(=O)/N=C2/C=C(SCC(=O)O)C(=O)c3ccccc32)cc1C	-13	7	-1	18	74*	13
COc1ccc(OCc2nnc(SCC(=O)Nc3ccccc3C#N)o2)cc1	5	-9	54*	0	4	-5
COc1ccccc1C(=O)Nc1cccc2nc(C)ccc12	-34	1	82*	8	0	34
Cc1cc(NC(=O)c2ccc(F)cc2)n(-c2ccccn2)n1	-40	.	12	-2	.	40
O=C(Cn1nnc(-c2cccs2)n1)N1CCOCC1	68*	.	-1	-1	24	-68
COc1ccc(OC)c(Nc2nc(-c3cccs3)cs2)c1	-92	15	-1	-4	9	92*
CC(CCc1ccccn1)C(=O)C(C)CCc1ccccn1 (stereo not drawn)	9	-1	81*	-1	-5	-9
CS(=O)(=O)Nc1ccc2c(c1)[C@@H]1C[C@@H](CC(=O)NCc3ccccc3)O[C@@H](CO)[C@@H]1O2	.	1[16.7 µM]	.	.	-5	.
CC(C)[C@H](NC(=O)c1ccccc1)C(=O)OCC(=O)c1ccc2c(c1)NC(=O)CO2	-10	3	.	-1	1	10
O=C(N/N=C/c1sc(=O)n(-c2ccccc2)c1Cl)c1ccccc1	-85	.	1	-4	8	85*
CC(C)CCC(CC(C)O)C(=O)NNC(=S)Nc1ccccc1 (stereo not drawn)	2	152*	0	0	-2	-2
Cc1ccc(S(=O)(=O)N2CCOCC2)cc1C(=O)N1CCOCC1	1	-1	2	-3	-9	-1
CC(C)(C)c1ccc(C(=O)Nc2nnc(C3=COCCO3)o2)cc1	7	-6	-4	-2	44	-7
COc1ccc(C2=Nn3c(nnc3-c3ccccc3C(F)(F)F)SC2)cc1OC1CCOC1 (stereo not drawn)	-6	.	-10	-3	.	6
C[C@@H]1CN([C@@H](C)CO)C(=O)Cc2cc(NS(C)(=O)=O)ccc2O[C@H]1CN(C)C(=O)Nc1ccc2c(c1)OCO2	.	-4[16.7 µM]	.	.	-23	.
O=C(NCC1CCCCC1)[C@H]1[C@H](CO)[C@H]2Cn3c(ccc(C4=CCCCC4)c3=O)[C@@H]1N2	.	-2[16.7 µM]	.	.	2	.
SMILES	SR-BI DiI-HDL act	miR122 inh	CAL PDZ FP-1	CAL PDZ FP-2	ARNT TACC3 PPI	SR-BI DiI inh
C[C@H](CO)N1C[C@H](C)[C@@H](CN(C)C(=O)C2CC2)Oc2cc(C#CCN(C)C)ccc2S1(=O)=O	.	12[16.7 µM]	.	.	.	.
CC(C)(C)NC(=O)C(=O)NNC(=O)C12CC3CC(CC(C3)C1)C2	111*	0	-3	.	-6	-111
Cc1cc(C(=O)Nc2cccc3c2O[C@@H](CN(C)Cc2ccc(Oc4ccccc4)cc2)[C@H](C)CN([C@H](C)CO)C3=O)n(C)n1	.	-11[16.7 µM]	.	.	9	.
CCOC(=O)c1c(C)n(-c2ccc(C)cc2)c2c(C(C(C)=O)C(=O)O)c(Br)c(O)c(O)c12 (stereo not drawn)	-6	-7	.	0	0	6
O=C(COc1ccc2c(c1)C(=O)CC1(CCCCC1)O2)NCc1ccccc1	1	220*	-1	-5	-2	-1
Cc1cc(Oc2ccc(Cl)cc2)nc(-c2ccccn2)n1	3	-5	-3	1	11	-3
O=C(CCS(=O)(=O)c1ccccc1)Nc1ccccc1-c1nc2ccccc2s1	-72	.	0	-2	2	72*
O=[N+]([O-])c1ccc(/C=C/c2ccc3ccccc3n2)cc1	-21	-8	-5	1	6	21
O=C(NC[C@H]1N[C@H](CO)[C@@H]1c1ccc(C2=CCCCC2)cc1)c1ccccc1	.	-21[16.7 µM]	.	.	0	.
COc1cc(C(=O)NC2CCCCC2)ccc1OCc1ccc(Cl)cc1Cl	-76	.	-5	-2	-3	76*
C[C@@H]1CN([C@@H](C)CO)S(=O)(=O)c2ccc(C3=CCCC3)cc2O[C@@H]1CN(C)S(=O)(=O)c1cn(C)cn1	.	37[16.7 µM]	.	.	-5	.
Cc1ccc(NS(=O)(=O)c2ccc3[nH]c(=O)c(=O)[nH]c3c2)cc1Cl	15	7	-6	-4	-2	-15
COc1ccc(CC(=O)Nc2c(C(=O)N3CCN(c4ncccn4)CC3)oc3ccccc23)cc1OC	-22	17	-4	-2	2	22
Cc1cc(C)c2nc(NNC(=O)c3ccc(S(=O)(=O)N4CC(C)CC(C)C4)cc3)sc2c1 (stereo not drawn)	-139	.	-3	0	14	139*
CC1=Nc2ccccc2/C1=C\c1sc(Nc2ccc(C)cc2)nc1O	-75	.	-3	0	-2	75*
CSc1cccc(NC(=O)/C=C/c2cccc(Cl)c2)c1	-75	-4	-4	-3	-1	75*
CN(C)CC#Cc1cccc(-c2nc(C(=O)N3CCN(C)CC3)cc3c2[C@@H](CCO)N(S(=O)C(C)(C)C)C3)c1 (stereo partly drawn)	.	.	.	.	-2	.
Cc1ccc(-c2c(C(=O)N/N=C/c3ccc(OC(C)C)cc3)nnn2-c2nonc2N)cc1	-78	-3	-4	-3	-1	78*
O=C(Nc1cccc(S(=O)(=O)Nc2ccc(Cl)cc2)c1)c1ccccn1	-11	129*	-3	-1	-1	11
